For one compound, inhibition in vivo, IC50 and Kd results are on record in ChEMBL document CHEMBL1132701, “Orally active isoxazoline glycoprotein IIb/IIIa antagonists with extended duration of action” (J Med Chem, 1999).

The test system of experiment [1] is Canis familiaris. Briefly: Inhibition ex vivo platelet aggregation by the compound in dogs after 5 hr of administration of iv bolus dose of 0.025 mg/kg. The class given is functional. The note with it: Canis lupus familiaris. A digest of the protocol:
(§1)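 Dogs received an iv bolus, mostly 0.025 mg/kg, with some tested at 0.05 mg/kg. Blood was sampled at 1, 5 and 24 h postdose. Ex vivo platelet aggregation was stimulated with ADP (100 μM) and reported as % inhibition; n = 2.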

The subject of experiment [2] is Canis familiaris. Briefly: Inhibition of ex vivo platelet aggregation by the compound in dogs after 1 hr of administration of iv bolus dose of 0.025 mg/kg. The format is functional. The note with it: Canis lupus familiaris. A digest of the protocol: as §1
The species named for experiment [3] is Canis familiaris. The experiment can be described thus: The compounds were tested for their ability to inhibit ADP-stimulated platelet aggregation in dog platelet rich plasma. The class given is functional. The note with it: Canis lupus familiaris.
The species named for another experiment is Homo sapiens. The experiment can be described thus: The compound was tested against free acid of DMP 754 to inhibit ADP-stimulated platelet aggregation in human platelet rich plasma. The format is functional. In a few lines:
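IC50 for inhibition of ADP-induced aggregation in human platelet-rich plasma, determined in three donors.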

Experiment [4] concerns the target Integrin alpha-IIb/beta-3 (Canis familiaris). Briefly: Dissociation constant for activated Fibrinogen Receptor.
The target is the same in experiment [5]. Briefly: Dissociation constant for unactivated Fibrinogen Receptor.
Experiment [6] deals with Canis familiaris. Briefly: Inhibition ex vivo platelet aggregation by the compound in dogs after 1 hr of administration of oral dose of 0.3 mg/kg. The note with it: Canis lupus familiaris.
Experiment [7] relates to Canis familiaris. Briefly: Inhibition ex vivo platelet aggregation by the compound in dogs after 6 hr of administration of oral dose of 0.3 mg/kg. The note with it: Canis lupus familiaris.
The subject of experiment [8] is Canis familiaris. Briefly: Inhibition ex vivo platelet aggregation by the compound in dogs after 24 hr of administration of oral dose of 0.3 mg/kg. The note with it: Canis lupus familiaris.

As usually defined, the inhibition in vivo is the relative decrease from the control value, in per cent. Lower therefore signals little suppression. In general, IC50 refers to the point on the concentration scale where inhibition reaches its midpoint. In general, Kd refers to a measure of binding affinity in units of concentration.

On to `CCCCOC(=O)N[C@@H](CNC(=O)C[C@H]1CC(c2ccc(C(=N)N)cc2)=NO1)C(=O)OC` [ROXIFIBAN], for which the inhibition in vivo at 0.025 mg/kg with Canis familiaris [1] came to 38%; with Canis familiaris [2] it was 100%. The IC50 in the experiment listed under Canis familiaris [3] amounted to 27 nM; in the experiment listed under Homo sapiens, 50 nM. The values for the Kd in [4] and in experiment [5] were 2.83 nM and 2.36 nM, respectively. Further, the inhibition in vivo at 0.3 mg/kg in the experiment with Canis familiaris [6] is 54%; with Canis familiaris [7] it was 76%; with Canis familiaris [8] it was 11%.
